Screening results deposited in PubChem by several laboratories.
This is a sample that favours compounds with a hit; in the whole collection about 1.9% have one here.
MIN6 prolif-1 = induces beta-cell replication in MIN6 cells; MIN6 cells proliferation, ATPlite luminescence, 48 h; cells starved in 0.2% serum; 100% = growth in 10% serum; proliferation, % at 10 µM; AID 2380; 0.29% of 330,000 active;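 active = compounds whose signal lies at least 3.5 SD above the mean of all wells on their plate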;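 note: 0% = DMSO-treated cells in low-serum medium and 100% = 10% serum control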
T cell HTS = modulates CD8 T cell binding to vesicles; response (vesicle binding), % at 7 µM; 0.068% of 330,000 active; 2C CD8+ T cell-vesicle binding, flow cytometry; hits give low values; AID 2052;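 active = response, share of CD8 T cells binding vesicles, and their 90th percentile fluorescence all below set limits, cut at about 80% in these data, passing the limit was not always enough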;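 note: values below 100% mean blocked vesicle binding to the CD8+ T cells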
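Assay system – 2C mouse CD8+ T cells · Also added – QL9-loaded Drosophila micro-vesicles · Timing – Cell–vesicle co-incubation 1.5 h at 37 °C, staining 20 min on ice · Signal – flow cytometry of vesicle-bound cells · Measure – percent CD8+ FL2 mean versus row control · Controls – Peptide-free naked vesicles (low) and QL9 vesicles with 0.7% DMSO vehicle (high)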
Yeast superoxide = yeast age-related superoxide inhibition as caloric restriction mimetic. S. cerevisiae aged cells, superoxide DHE fluorescence; hits give low values. superoxide response (% of plate mean), % at 10 µM. 0.18% of 330,000 active. AID 2690;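 active = superoxide response under a set limit, about three screen SD below normal, cut at about 65% in these data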;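 note: yeast aged for seven days with compound at 30 °C before DHE staining; 100% = average MFI of all compound-treated wells on the plate with controls excluded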
proKLK7 act = proKLK7 (human) activation, primary screen | P49862 | purified proKLK7, EDANS-DABCYL substrate fluorescence; 100% is mature enzyme control, 0% vehicle | activation, % at 7 µM | 0.9% of 370,000 active;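 active = activation above the mean of all tested compounds plus 3 SD, computed per campaign excluding outliers beyond control limits, cut at about 13% in these data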
Target sequence (P49862 whole entry, looked up): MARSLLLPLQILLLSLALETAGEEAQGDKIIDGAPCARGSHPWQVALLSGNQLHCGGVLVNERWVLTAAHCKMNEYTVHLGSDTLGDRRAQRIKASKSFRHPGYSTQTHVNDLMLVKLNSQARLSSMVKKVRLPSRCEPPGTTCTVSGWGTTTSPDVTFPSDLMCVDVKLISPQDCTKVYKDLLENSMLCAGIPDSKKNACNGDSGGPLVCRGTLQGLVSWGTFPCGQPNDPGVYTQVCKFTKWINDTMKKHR
V-ATPase pH = alters yeast V-ATPase proton transport | S. cerevisiae, pHLuorin cytosolic pH fluorescence | response, % at 10 µM | 0.37% of 350,000 active | AID 504577; in the data active = response mostly above about 7.3%, no sharp cut-off; inactive = mostly below about 5.4%; note: actives read high
Rce1 inhib = inhibitors of yeast Ras-converting enzyme. Q03530. AID 2563. 0.27% of 290,000 active. calls only. yeast membranes, quenched prenylated peptide cleavage fluorescence;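 active = fall in fluorescence gain of 50% or more versus controls, with final raw signal at or below 3038400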;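 note: plate controls were neutral control wells for no effect and wells lacking membranes for full effect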
Target sequence (Q03530 whole entry, looked up): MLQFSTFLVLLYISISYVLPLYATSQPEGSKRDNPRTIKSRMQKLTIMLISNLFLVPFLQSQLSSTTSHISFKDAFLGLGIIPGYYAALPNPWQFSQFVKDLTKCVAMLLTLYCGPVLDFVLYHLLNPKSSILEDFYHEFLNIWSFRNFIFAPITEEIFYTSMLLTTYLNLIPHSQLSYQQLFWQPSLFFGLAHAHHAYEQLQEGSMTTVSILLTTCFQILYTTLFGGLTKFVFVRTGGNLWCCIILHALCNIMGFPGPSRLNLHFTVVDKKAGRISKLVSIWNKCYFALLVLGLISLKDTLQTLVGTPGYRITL
MIN6 prolif-2 = confirmation of inducers of beta-cell replication in MIN6 cells; shares compounds with MIN6 prolif-1; MIN6 beta-cell proliferation, ATPlite luminescence, 48 h; cells kept in 0.2% serum; scaled between 0.2% and 10% serum; proliferation increase, % at 50 µM; 920 tested, under 10 active;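 active = proliferation increase above 40% at any of the four tested concentrations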
An asterisk follows results filed as active; i = inactive; x = no result shown.

SMILES	MIN6 prolif-1	T cell HTS	Yeast superoxide	proKLK7 act	V-ATPase pH	Rce1 inhib	MIN6 prolif-2
CCOc1ccccc1NC(=O)Cn1c(=O)c(OCC)nc2cnccc21	12*	464	126	x	3	i	1
Cc1c(C(=O)O)c2cc(O)ccc2n1-c1ccccc1	-2	389	101	0	-1	i	x
CCOC(=O)C1=C(COC(=O)/C=C/c2ccccc2Cl)NC(=O)NC1C (configuration not stated)	-4	371	105	0	3	i	x
COc1cccc(C(C(=O)NC(C)(C)C)N(C(=O)CCC(=O)Nc2cc(C)on2)C(C)(C)C)c1OC (configuration not stated)	5.2*	265	91	0	2	i	-1
CCOc1nc2cnccc2n(CC(=O)Nc2ccccc2C(=O)OC)c1=O	14*	321	131	-1	0	i	1
C[C@@H]1CN([C@H](C)CO)C(=O)CCCn2nncc2CO[C@H]1CN(C)C(=O)Nc1ccc2c(c1)OCCO2	x	x	x	0	x	x	x
COc1cccc(CN(C)C[C@@H]2OCc3cnnn3CCCC(=O)N([C@@H](C)CO)C[C@H]2C)c1	x	x	x	0	1	x	x
O=C(CSCc1c(Cl)cccc1Cl)NCc1ccco1	9.2*	129	94	0	-1	i	-3
CCCCCCCCNC(=O)C1CSCCS(=O)(=O)N1Cc1ccc(F)cc1 (configuration not stated)	x	x	x	0	x	x	x
CC(C)[C@H]1/C(=C/C2CC2)N2C(=O)C[C@@H](c3ccccc3)N=C2N1Cc1ccc2c(c1)OCO2	x	x	x	0	x	x	x
CC(C)CC1OC(C)CC2=C1C(=O)OC(C)(C)O2 (configuration not stated)	x	x	x	0	x	x	x
COC(=O)c1ccc(Cn2nnc3c(=O)[nH]c(C4CCCN(S(=O)(=O)c5ccc(C)cc5)C4)nc32)cc1 (configuration not stated)	11*	583	104	-1	1	i	-2
COc1ccccc1C(=O)NCC(C)(C)CN=C1NS(=O)(=O)c2ccccc21	6.6*	407	100	0	-4	i	-2
COc1ccc(CCC(=O)OCC(=O)NC(=O)c2ccc(Cl)cc2)cc1	-2	508	85	0	2	x	x
O=C(NCCc1ccc(OC(F)F)cc1)C1CC(=O)N(c2ccc3c(c2)OCCO3)C1 (configuration not stated)	1	235	101	0	-1	x	x
COc1ccc(Cl)cc1NS(=O)(=O)c1cn(C)nc1C	-1	220	104	0	2	i	x
CCC(=O)Nc1ccc(NC(=S)NC(=O)c2cc3ccccc3o2)cc1	0.0*	246	111	0	-1	i	-1
COc1cccc(-n2nc(C#N)c(Cl)cc2=O)c1	-5	x	x	0	0	i	x
COc1cccc(-n2nc(C(C)=O)c(C#N)c2-c2ccco2)c1	9.4*	238	120	0	2	i	2
CCOC(=O)C1CCN(c2cc3c(cc2NC(=O)c2ccccc2Cl)n(C)c(=O)n3C)CC1	15*	70	124	6	0	i	-6
O=S(=O)(c1ccc(C(F)(F)F)cc1)N1CCCc2nc(-c3ccc(F)cc3)ccc21	x	x	x	1	x	x	x
Nc1ccc(-c2nnnn2-c2ccc(N)cc2)cc1	5.3*	297	99	0	-4	i	-3
COc1ccc(OCc2cc(C(=O)N(Cc3nccn3C)C(C)C)no2)c2ccccc12	12*	266	111	1	-2	i	-6
O=S1(=O)CCOCC(CO)N1Cc1cccc(Br)c1 (configuration not stated)	x	x	x	0	x	x	x
CCN(CC)S(=O)(=O)c1ccc(N2CCOCC2)c(NC(=O)c2c3c(nc4ccccc24)CCC3)c1	7.6*	181	90	0	2	i	-1
SMILES	MIN6 prolif-1	T cell HTS	Yeast superoxide	proKLK7 act	V-ATPase pH	Rce1 inhib	MIN6 prolif-2
COc1ccccc1CNC(=O)COC(=O)c1cc(-c2ccco2)nc2ccccc12	-3	271	117	1	1	i	x
COc1ccc(-n2c(C)c(C(C)=O)c3cc(OC(C)=O)ccc32)cc1	5.3*	226	100	0	0	i	-5
Fc1ccc(-c2n[nH]c(=S)n2N=Cc2cccc(OCc3ccccc3)c2)cc1	x	x	x	0	x	x	x
CCCCOCCCNC(=O)C[C@@H]1C(=O)N2CCCC3=C2[C@@]1(C(=O)OCC)CCC3	x	x	x	0	x	x	x
COC(=O)C1(F)C(=O)NC(=O)NC1OC (configuration not stated)	x	x	x	1	x	x	x
Cc1cc(=O)n2[nH]c(SCc3ccccc3)nc2n1	8.3*	513	109	-1	-1	i	-1
COc1ccc(Oc2c(Br)cnn(Cc3cccc4ccccc34)c2=O)cc1	x	x	x	0	x	x	x
O=C(CSc1nnc(-c2ccccc2)n1-c1ccc(Cl)cc1)c1ccccc1Br	x	x	x	0	x	x	x
COc1ccc(NC(=O)C2CC2)cc1OC1CCCC1	2	326	81	x	-2	i	x
COc1ccccc1N(CC(=O)NCCSc1ccccn1)S(=O)(=O)c1ccccc1	19*	177	95	0	1	i	-2
CCOC(=O)[C@@]12CN(C(=O)OC(C)(C)C)CC=C1N(Cc1ccc(OC)cc1)C(=O)[C@H]2CC(=O)N1CCC(c2ccccc2)CC1	x	x	x	0	x	x	x
O=C(/C=C/c1ccco1)NCc1ccccn1	9.4*	233	99	0	-1	i	2
COc1cc(/C=C(\C#N)C(=O)Nc2ccc3c(c2)OCCO3)ccc1O	-3	89	115	0	-4	i	x
O=C(CCSCc1cccc(Cl)c1)NCCc1ccc(Cl)cc1	-1	353	106	0	58*	i	x
CC(=O)Nc1ccc(S(=O)(=O)NC(=O)C23CC4CC(CC(C4)C2)C3)cc1	7.5*	208	92	0	3	i	-2
COCCOC(=O)c1c(C)oc2ccc(NS(=O)(=O)c3ccccc3)cc12	5.0*	270	114	1	-1	i	-6
Cn1c(=O)oc2cc(S(=O)(=O)N3CCN(c4cccc(C(F)(F)F)c4)CC3)ccc21	x	x	x	0	x	x	x
COC[C@@H]1CCCN1c1ccc2c(c1)O[C@H]1CCN(C1)S2(=O)=O	x	x	x	0	x	x	x
CC(=O)c1cccc(NC(=O)Nc2cccnc2)c1	7.9*	464	98	0	-2	i	5
Cc1cc(NC(=O)CCC(=O)N(CC(C)C)C(C(=O)NC(C)(C)C)c2ccccc2Cl)no1 (configuration not stated)	6.7*	196	86	1	1	i	-3
O=C(NCc1ccc(F)cc1)C(c1ccco1)N(C(=O)c1csnn1)c1ccccc1 (configuration not stated)	11*	352	101	-1	-2	i	-4
CC(=O)N1CCN(CC(O)Cn2c3ccccc3c3ccccc32)CC1 (configuration not stated)	6.6*	639	86	-1	0	i	-6
